# WT yeast gro inh: growth inhibition of WT yeast, mitochondrial fusion screen. mitochondrial fusion phenotypic screen, WT strain. inhibition, % at 10 µM. 190,000 compounds, 2.1% hits; in the data active = inhibition above about 58%; tested in S. cerevisiae
# Yeast growth inh: reduces growth of yeast BB579 in restrictive medium; S. cerevisiae BB579 growth, OD615, 48 h; inhibition, % at 10 µM; 140,000 compounds, 0.51% hits; AID 804;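 active = inhibition above a set limit, 3 SD over the mean compound inhibition, cut at about 44% in these data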
#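 Test system: DeaD yeast strain BB579 / Buffer or medium: restrictive glucose-based CSMM-D medium / Doses: single 10 µM dose / Schedule: 4 h cell preincubation, 48 h compound exposure, 30 °C humidified / Technique: culture absorbance at 615 nm / Controls: amphotericin B positive control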
# RAM inhibit: yeast RAM network inhibition. S. cerevisiae dse1pr::URA3 reporter, 5-FOA growth OD615, 2 d; analog-sensitive cbk1-as2 kinase mutant strain. inhibition, % at 50 µM. 190,000 compounds, 1.8% hits. AID 868;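 active = inhibition above a set limit, 3 SD over mean compound inhibition, cut at about 8.4% in these data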;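 also: inhibition rescues growth on 5-FOA so higher OD means more RAM inhibition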
# Yeast life ext: extends the lifespan of yeast. S. cerevisiae growth with nicotinamide, OD615; deaD strain in restrictive glucose medium. inhibition of the nicotinamide effect, % at 10 µM. 130,000 compounds, 0.68% hits;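 active = inhibition above a set limit, placed 3 SD over the median of all compounds, cut at about 26% in these data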
#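 Buffer or medium: CSMM-D glucose medium, restrictive; test system: modified budding yeast, DeaD strain; compound: single dose 10 µM compound, 0.25% DMSO; schedule: culture preincubation 4 h, compound exposure 48 h, both 30 °C; detection: optical density (absorbance) at 615 nm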
# Cl transport mod: modulators of human KCC2 chloride dependent transport. KCC2 cells, thallium flux FluoZin-2 fluorescence. B-score of Tl+ flux slope (higher = more flux/activation; lower = inhibition) at 10 µM. 190,000 compounds, 2.2% hits. Q9H2X9;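 active = thallium flux slope and its plate-corrected score both differing from the plate sample mean at a set confidence after two filtering rounds, in either direction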;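 also: slope of fluorescence scaled to starting intensity during 10 to 20 s after thallium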
# A number is an active result; . = inactive; / = no result shown. Shown are actives, neighbours in structure and some others; about 5.5% of the full set was active somewhere.
SMILES,WT yeast gro inh,Yeast growth inh,RAM inhibit,Yeast life ext,Cl transport mod
O=C1c2ccccc2C(=O)c2cc(S(=O)(=O)Nc3ccccc3)ccc21,72,.,.,.,.
Cc1cc(C)cc(C(=O)NCC(=O)OCC(=O)Nc2cccnc2Cl)c1,.,/,.,/,.
NNC(=O)c1cccc(COc2ccc(Br)cc2)c1,73,78,.,.,.
O=C(/C=C/c1ccccc1Cl)c1ccc(O)cc1,/,/,/,/,.
CC(=O)CC(c1ccccc1)S(=O)(=O)c1ccc(C)cc1 (configuration not stated),.,.,.,.,.
COc1cccc(-c2nc(CS(=O)(=O)CC(=O)NCCCOC(C)C)c(C)o2)c1,.,.,.,.,.
Cc1ccccc1Nc1cc(C)c2c(O)cccc2n1,58,.,.,.,.
CON/C=C(\C=Nc1ccccc1)c1ncc(C(F)(F)F)cc1Cl,.,.,.,.,.
Cc1nn(-c2nc3ccccc3[nH]2)c(=O)c2ccccc12,91,/,.,/,.
Cn1c(N)c(C(=O)c2ccc(C#N)cc2)c(=O)n(C)c1=O,.,.,.,.,.
CCN(CC)S(=O)(=O)c1cccc(-c2nnc(SCC(=O)c3cc(C)n(C)c3C)o2)c1,.,.,.,.,/
O=C(OCCOc1ccccc1)c1n[nH]c2ccccc12,/,/,/,/,.
C=C(C)c1cccc(C(C)(C)NC(=O)Nc2ncccn2)c1,.,.,.,.,/
Cc1ccc(C)c(OCCn2cc(/C=C(/C#N)C(=O)NCC3CCCO3)c3ccccc32)c1 (configuration not stated),.,.,8.8,.,.
COc1ccc(OC)c(NC(=O)CSc2nnc(C)n2Cc2ccccc2)c1,.,.,9.2,.,/
O=C(CON=C1c2ccccc2-c2ccccc21)NC12CC3CC(CC(C3)C1)C2,.,.,.,.,.
CCc1cc(C(=O)N2CCCC(CCC(=O)N3CCN(c4ccccn4)CC3)C2)no1 (configuration not stated),.,/,.,/,.
O=C(CCc1ccccc1)Nc1ccc(Cl)cn1,.,.,.,.,.
CC[C@@H](C)C(NC(=O)OC(C)(C)C)c1cn([C@@H](CCC(=O)OC(C)(C)C)C(=O)N2CCN(C(=O)OC(C)(C)C)CC2)nn1 (some centres not stated),.,/,.,/,.
COc1ccc(-n2nc(C(=O)NCC(=O)NCc3ccco3)c3ccccc3c2=O)cc1,.,.,.,.,/
O=S(=O)(NCCOc1ccccc1)c1ccc2ccccc2c1,.,.,.,.,.
CCOn1c(=O)c(-c2cccs2)[n+]([O-])c2ccccc21,.,.,.,.,3.8
Cc1nc2c(-c3ccc(F)cc3)c(C)nn2c(C)c1CCC(=O)N1CCN(c2ccccc2)CC1,.,.,.,.,/
CC(C)OCCCNS(=O)(=O)c1ccc2ccccc2c1,.,.,.,108,.
CC(C)NC(=S)NC(=O)c1ccc(Cl)cc1Cl,.,.,.,.,29
SMILES,WT yeast gro inh,Yeast growth inh,RAM inhibit,Yeast life ext,Cl transport mod
O=C(Nc1ccc(NC(=S)NC(=O)c2ccccc2F)cc1)c1cccs1,63,/,.,/,.
O=C(CSc1nnc(C2COc3ccccc3O2)o1)N1CCN(c2ccccc2)CC1 (configuration not stated),.,/,.,/,.
COc1ccc(NC(=S)NC(NC(=O)c2ccc(Cl)cc2Cl)C(Cl)(Cl)Cl)c([N+](=O)[O-])c1 (configuration not stated),68,.,.,.,.
CCN1C(=O)c2cccc3c(NS(=O)(=O)c4ccc(NC(C)=O)cc4)ccc1c23,.,.,.,.,.
COc1ccccc1OCCN1CSC(=S)N(C)C1,.,53,.,.,.
CCOC(=O)C1=C(O)c2ccccc2C(=O)/C1=C\c1ccc(C)cc1,.,.,.,.,3.3
COc1ccc(C2CC(c3ccccc3)=NN2C(=O)CSc2ncccn2)cc1 (configuration not stated),.,.,11,.,.
CCn1c(SCC(=O)NC2CCCCC2)nnc1-c1cc2cccc(OC)c2o1,.,.,.,.,.
O=C(c1cccs1)N1N=C(c2ccc(O)cc2)CC1c1ccccc1 (configuration not stated),.,.,.,.,.
O=C(Nc1cccnc1)C(Cc1ccccc1)n1cccc1 (configuration not stated),.,.,.,.,.
O=C(C1=C[C@H](C2CC2)C[C@H](OCc2ccc(CO)cc2)O1)N1CCN(Cc2ccc3c(c2)OCO3)CC1,.,/,.,/,.
CC1COC(C)(CC(=O)NN2C(=O)c3ccccc3C2=O)O1 (configuration not stated),.,/,.,/,.
COc1ccccc1N(CN1C(=O)c2ccccc2C1=O)C(=O)c1cccc(C)c1,.,.,.,.,.
CCOC(=O)N1CCC(N2CCCC(C(=O)c3cccc(OC)c3)C2)CC1 (configuration not stated),/,/,/,/,.
Cc1cccc(NC(=O)N(Cc2nc3ccccc3c(=O)[nH]2)C2CCCC2)c1,78,.,.,.,/
CN1CCC(NC(=S)Nc2cccc([N+](=O)[O-])c2)CC1,.,/,.,/,.
CCCC(=O)NC(c1cccs1)c1cc([N+](=O)[O-])c2cccnc2c1O (configuration not stated),.,47,.,.,.
Cc1ccc(NC(=S)Nc2ccc(C(C)C)cc2)cc1S(=O)(=O)N1CCCCCC1,66,.,.,.,.
CC1CCC(n2c(=S)[nH]c3ccccc3c2=O)CC1 (configuration not stated),.,.,.,.,30
N#C/C(=C(/O)CO/N=C/c1ccccc1Cl)c1nc2ccccc2[nH]1,/,/,/,/,.
O=C(Nc1ccc(NC(=S)NC(=O)c2ccccc2Cl)cc1)c1cccc(Cl)c1,/,/,/,/,.
COc1ccc(Cn2c(-c3ccc(Br)cc3)c[n+]3ccccc23)cc1,63,.,.,.,.
c1ccc(-c2nc(NCc3cccnc3)c3oc4ccccc4c3n2)cc1,72,.,.,.,.
Cc1ccc(NC(=O)c2cc(C)n(-c3cccc(C)c3)c2C)cc1,62,.,.,.,.
S=C(NCCNCc1ccccc1)NC1CCCCC1,62,/,.,/,.
SMILES,WT yeast gro inh,Yeast growth inh,RAM inhibit,Yeast life ext,Cl transport mod
O=C(N/N=C/c1c[nH]c2ccccc12)c1[nH]c2ccc(Br)cc2c1-c1ccccc1,96.0,.,.,.,.
CCCn1c(C)cc(C(=O)COc2ccc(S(=O)(=O)N(CC)CC)cc2[N+](=O)[O-])c1C,.,.,8.4,.,.
CCN(CC)C(=O)CSc1ncnc2sc(C)c(C)c12,.,/,.,/,.
FC(F)(F)c1cccc(-c2ccn3ncnc3n2)c1,.,/,.,/,.
Cc1cccc(OCCn2cc(/C=N/NC(=O)c3ccncc3)c3ccccc32)c1,.,54,.,.,.
Nc1c(Cl)ncnc1N/N=C/c1ccccn1,.,96,.,.,.
Cc1ccc(NC(=S)NNS(=O)(=O)c2ccc3ccccc3c2)cc1Cl,.,/,.,/,.
C=CCSc1nc2ccccc2n1C(=O)/C=C/c1ccc(OC)c(OC)c1,/,.,.,.,.
CCCCn1c(=O)c2c(O)cc(=O)oc2c2ccccc21,.,.,.,43.0,/
Cc1nc(NC(C)c2ccccc2)c2oc3ccccc3c2n1 (configuration not stated),66,.,.,.,.
CC1CCC(C(C)C)C(OCC(O)CNC(C)C)C1 (configuration not stated),/,/,/,/,.

# Screening data as filed in PubChem.
